Measurements: ChEMBL document CHEMBL1781937, “Antioxydant activity of β-carboline derivatives in the LDL oxidation model” (2011)

Legend:
[1] = Antioxidant activity in BAEC assessed as protection against air-oxidized LDL-induced cell death at 10 uM pretreated for 24 hrs before air-oxidized LDL challenge measured after 16 hrs by lactate dehydrogenase release assay (reference value: 22.76 +/- 1.53 %); format: functional, Bos taurus
[2] = Antioxidant activity against APPH-induced LDL-oxidation assessed as length of lag phase of oxidative procedure of LDL at 0.1 to 10 uM measured every 10 mins for 8 hrs by spectrophotometry relative to 1 uM of APPH; format: functional
In short: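 AAPH oxidation of LDL: LDL isolated by NaBr density ultracentrifugation (1.019–1.063 g/mL) and dialysed in 0.01 M PBS pH 7.4 under N2 at 4 °C. 160 µL LDL (125 µg protein/mL) is mixed with 20 µL of 2 mM AAPH and compound (0.1–10 µM) at 30 °C. Conjugated dienes are read at 234 nm every 10 min for 8 h. R is the lag phase with compound divided by the control lag phase.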

[3] = Antioxidant activity against copper-induced LDL-oxidation assessed as length of lag phase of oxidative procedure of LDL at 0.1 to 10 uM measured every 10 mins for 8 hrs by spectrophotometry relative to 1 uM of copper; format: functional
In short: (§1)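 Copper oxidation of LDL: LDL isolated by NaBr density ultracentrifugation (1.019–1.063 g/mL) and dialysed in 0.01 M PBS pH 7.4 under N2 at 4 °C. 20 µL of 16.6 µM CuSO4 is added to 160 µL LDL (125 µg protein/mL) with compound (0.1–10 µM) or PBS at 30 °C. A234 is read every 10 min for 8 h. R is the compound lag phase divided by the control lag phase.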

[4] = Antioxidant activity against CuSO4-induced LDL-oxidation assessed as increase in lag phase of conjugated diene formation by 1.5 times measured every 10 mins for 8 hrs by spectrophotometry analysis
[5] = Antioxidant activity against copper-induced LDL-oxidation assessed as length of lag phase of oxidative procedure of LDL at 0.1 to 10 uM measured every 10 mins for 8 hrs by spectrophotometry relative to 5 uM of copper; format: functional; in short: as §1

For `CCCN1CCc2c([nH]c3ccc(CC)cc23)C1c1cccc(OCc2ccccc2)c1` (stereo not drawn), the Activity [1] was 13.42%, the Activity [2] was 2.3 and the Ratio [3] was 2.2. It also gave an ED50 [4] of 0.1 µM and an Activity [5] of 4.2.
With `CCCN1CCc2c([nH]c3ccc(CC)cc23)C1c1ccc(OC)c(OC)c1` (stereo not drawn) the Ratio [3] was 1.1, the ED50 [4] was 2 µM and the Activity [5] was 1.8.
Work on `CCCN1CCc2c([nH]c3ccc(CC)cc23)C1c1cc(C(C)(C)C)c(O)c(C(C)(C)C)c1` (stereo not drawn) yielded an Activity [1] of 13.21%, an Activity [2] of 2.6 and a Ratio [3] of 2.7. For the same compound, the ED50 [4] was less than 0.1 µM and the Activity [5] was greater than 5.
With `CCCN1CCc2c([nH]c3ccc(CC)cc23)C1c1ccc2c(c1)OCCO2` (stereo not drawn) the Ratio [3] was 1, the ED50 [4] was 9 µM and the Activity [5] was 1.2.
In the case of `CCc1ccc2[nH]c3c(c2c1)CCNC3c1ccc(O)c(O)c1` (stereo not drawn), the Activity [1] is reported as 13.3%, the Activity [2] is reported as 2.6 and the Ratio [3] is reported as 2.8. The ED50 [4] was less than 0.1 µM and the Activity [5] was greater than 5.
In the case of `CCCN1CCc2c([nH]c3ccc(OCc4ccccc4)cc23)C1c1cccc(OC)c1` (stereo not drawn), the Activity [1] is reported as 13.22%, the Activity [2] is reported as 2.4 and the Ratio [3] is reported as 2.4. For the same compound, the ED50 [4] was 0.1 µM and the Activity [5] was 4.4.
For `CCc1ccc2[nH]c3c(c2c1)CCNC3c1ccc(OC)c(OC)c1OC` (stereo not drawn), the Ratio [3] was 1, the ED50 [4] was 9 µM and the Activity [5] was 1.2.
`CCc1ccc2[nH]c3c(c2c1)CCNC3c1cc(C(C)(C)C)c(O)c(C(C)(C)C)c1` (stereo not drawn) showed an Activity [1] of 13.26%, an Activity [2] of 2.7 and a Ratio [3] of 2.8. For the same compound, the ED50 [4] was less than 0.1 µM and the Activity [5] was greater than 5.
Compound `CCCN1CCc2c([nH]c3ccc(O)cc23)C1c1cccc(OC)c1` (stereo not drawn) has an Activity [1] of 14.02%, an Activity [2] of 2.1 and a Ratio [3] of 1.9. For the same compound, the ED50 [4] was 0.2 µM and the Activity [5] was 3.2.
Work on `CCc1ccc2[nH]c3c(c2c1)CCNC3c1ccccc1OC` (stereo not drawn) yielded a Ratio [3] of 1.2, an ED50 [4] of 7 µM and an Activity [5] of 1.4.
For `CCCN1CCc2c([nH]c3ccc(CC)cc23)C1c1ccccc1OC` (stereo not drawn), the Ratio [3] was 1, the ED50 [4] was 4 µM and the Activity [5] was 1.6.
Compound `COc1cccc(C2NCCc3c2[nH]c2ccc(OCc4ccccc4)cc32)c1` (stereo not drawn) has a Ratio [3] of 1.1, an ED50 [4] of 5 µM and an Activity [5] of 1.5.
For `CCCN1CCc2c([nH]c3ccc(CC)cc23)C1c1ccc(OCc2ccccc2)c(OCc2ccccc2)c1` (stereo not drawn), the Ratio [3] was 1.3, the ED50 [4] was 3 µM and the Activity [5] was 1.8.
Work on `CCCN1CCc2c([nH]c3ccc(CC)cc23)C1c1cccc(O)c1` (stereo not drawn) yielded an Activity [1] of 13.2%, an Activity [2] of 2.7 and a Ratio [3] of 2.8. For the same compound, the ED50 [4] was less than 0.1 µM and the Activity [5] was greater than 5.
In the case of `CCCN1CCc2c([nH]c3ccc(CC)cc23)C1c1ccc(OC)cc1` (stereo not drawn), the Ratio [3] is reported as 1, the ED50 [4] is reported as 3 µM and the Activity [5] is reported as 1.7.
In the case of `CCc1ccc2[nH]c3c(c2c1)CCN(C(=O)OCc1ccccc1)C3c1cccc(OCc2ccccc2)c1` (stereo not drawn), the Ratio [3] is reported as 1, the ED50 [4] is reported as 10 µM and the Activity [5] is reported as 1.
In the case of `CCCN1CCc2c([nH]c3ccc(CC)cc23)C1c1ccc(O)c(O)c1` (stereo not drawn), the Activity [1] is reported as 13.19%, the Activity [2] is reported as 2.7 and the Ratio [3] is reported as 2.7. It also gave an ED50 [4] of less than 0.1 µM and an Activity [5] greater than 5.
`CCc1ccc2[nH]c3c(c2c1)CCN(C(=O)OCc1ccccc1)C3c1ccc(OCc2ccccc2)c(OCc2ccccc2)c1` (stereo not drawn) gave a Ratio [3] of 1.1, an ED50 [4] of 8 µM and an Activity [5] of 1.3.
In the case of `CCc1ccc2[nH]c3c(c2c1)CCNC3c1cccc(OC)c1` (stereo not drawn), the Ratio [3] is reported as 1.1, the ED50 [4] is reported as 9 µM and the Activity [5] is reported as 1.2.
Work on `CCCCCCCCCN1CCc2c([nH]c3ccc(CC)cc23)C1c1cccc(OC)c1` (stereo not drawn) yielded a Ratio [3] of 1, an ED50 [4] of 9 µM and an Activity [5] of 1.2.
Compound `CCc1ccc2[nH]c3c(c2c1)CCNC3c1ccc(OC)c(OC)c1` (stereo not drawn) has a Ratio [3] of 1, an ED50 [4] of 10 µM and an Activity [5] of 1.1.
Work on `CCC(=O)N1CCc2c([nH]c3ccc(CC)cc23)C1c1cccc(OC)c1` (stereo not drawn) yielded a Ratio [3] of 1, an ED50 [4] of 9 µM and an Activity [5] of 1.2.
For `CCCN1CCc2c([nH]c3ccc(CC)cc23)C1c1cccc(OC)c1` (stereo not drawn), the Activity [1] was 15.32%, the Ratio [3] was 1.2 and the ED50 [4] was 4 µM. The Activity [5] was 1.6.
Compound `CCc1ccc2[nH]c3c(c2c1)CCNC3c1cccc(O)c1` (stereo not drawn) has an Activity [1] of 13.31%, an Activity [2] of 2.6 and a Ratio [3] of 2.7. The ED50 [4] was less than 0.1 µM and the Activity [5] was greater than 5.
Work on `CCc1ccc2[nH]c3c(c2c1)CCNC3c1ccc2c(c1)OCCO2` (stereo not drawn) yielded a Ratio [3] of 1, an ED50 [4] of 10 µM and an Activity [5] of 1.1.
`CCc1ccc2[nH]c3c(c2c1)CCN(C)C3c1cccc(OC)c1` (stereo not drawn) showed a Ratio [3] of 1, an ED50 [4] of 1 µM and an Activity [5] of 1.9.
`CCCCCN1CCc2c([nH]c3ccc(CC)cc23)C1c1cccc(OC)c1` (stereo not drawn) showed a Ratio [3] of 1, an ED50 [4] of 9 µM and an Activity [5] of 1.2.
In the case of `CCCN1CCc2c([nH]c3ccc(CC)cc23)C1c1cc(OC)c(OC)c(OC)c1` (stereo not drawn), the Ratio [3] is reported as 1.2, the ED50 [4] is reported as 2 µM and the Activity [5] is reported as 1.8.
Compound `CCc1ccc2[nH]c3c(c2c1)CCNC3c1cccc(OCc2ccccc2)c1` (stereo not drawn) has an Activity [1] of 13.29%, an Activity [2] of 1 and a Ratio [3] of 1. For the same compound, the ED50 [4] was 7 µM and the Activity [5] was 1.4.
With `CCc1ccc2[nH]c3c(c2c1)CCNC3c1ccc(OC)cc1` (stereo not drawn) the Ratio [3] was 1, the ED50 [4] was 9 µM and the Activity [5] was 1.2.
Compound `CCc1ccc2[nH]c3c(c2c1)CCNC3c1cc(OC)c(OC)c(OC)c1` (stereo not drawn) has a Ratio [3] of 1, an ED50 [4] of 10 µM and an Activity [5] of 1.1.
For `CCc1ccc2[nH]c3c(c2c1)CCNC3c1ccc(OCc2ccccc2)c(OCc2ccccc2)c1` (stereo not drawn), the Activity [2] was 1, the Ratio [3] was 1 and the ED50 [4] was 7 µM. For the same compound, the Activity [5] was 1.4.
